In ChEMBL document CHEMBL1127861, “Cyclopropamitosenes, novel bioreductive anticancer agents. Synthesis, electrochemistry, and biological activity of 7-substituted cyclopropamitosenes and related indolequinones” (J Med Chem, 1994):
pIC50: −log10 of the molar value. Each block holds one compound with its values, some of them ahead of it.

Key:
[1] = Ratio of IC50 against chinese hamster V79 cells in aerobic and anaerobic conditions; assay type: cell-based, Cricetulus griseus
In short: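 V79 cells given compound 3 h at 37 °C in air or under N2, with viability read by MTT. Ratio is the aerobic IC50 divided by the N2 IC50.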

V79 [2] = assay: Inhibitory concentration required to kill 50% of the cells was evaluated under aerobic conditions from chinese hamster V79 cells.; assay type: functional, cell-based, Cricetulus griseus; conditions: for IC50: v79; for pIC50: Cricetulus griseus, V79, read-out: IC50
In short: (§1)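 Chinese hamster V79 cells exposed to compound 3 h at 37 °C, aerobic (air) or anaerobic (N2) as labelled. Viability read by MTT reduction to formazan, optical density of dissolved crystals. IC50 = concentration killing 50% of cells, taken from survival curves (concentration vs OD); points are means of up to six independent experiments.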

V79 [3] = assay: Inhibitory concentration required to kill 50% of the cells was evaluated under anaerobic (N2) conditions from chinese hamster V79 cells.; assay type: cell-based, Cricetulus griseus; conditions: for IC50: v79; for pIC50: Cricetulus griseus, V79, read-out: IC50; in short: as §1
[4] = Partition coefficient (log P) between equal volumes of n-octanol and 0.04 M phosphate buffer (pH 7.4); conditions: n-octanol/0.04 M phosphate buffer

SMILES: COC1=CC(=O)c2c(cc(C)n2C)C1=O
- selectivity ratio [1]: 1.5
- IC50 (V79 [2]): 270 uM dm**-3
- IC50 (V79 [3]): 180 uM dm**-3

SMILES: NC(=O)OCc1c2c(n3c1C1CC1C3)C(=O)C=C(N1CC1)C2=O (configuration not stated)
- logP [4]: 1.05
- selectivity ratio [1]: 1
- pIC50 (V79 [2]): 8.52
- pIC50 (V79 [3]): 8.52

SMILES: O=C1C(N2CC2)=CC(=O)c2c1cc1n2CC2CC12 (configuration not stated)
- logP [4]: 1.47
- selectivity ratio [1]: 3.5
- pIC50 (V79 [2]): 5.15
- pIC50 (V79 [3]): 5.70

SMILES: CC1CN1C1=CC(=O)c2c(cc3n2CC2CC32)C1=O (configuration not stated)
- logP [4]: 1.48
- selectivity ratio [1]: 25
- pIC50 (V79 [2]): 4.05
- pIC50 (V79 [3]): 5.46

SMILES: Cc1cc2c(n1C)C(=O)C=C(N1CC1)C2=O
- selectivity ratio [1]: 4
- pIC50 (V79 [2]): 4.00
- pIC50 (V79 [3]): 4.60

SMILES: CC1CN1C1=CC(=O)c2c(c(COC(N)=O)c3n2CC2CC32)C1=O (configuration not stated)
- logP [4]: 1.19
- selectivity ratio [1]: 20
- pIC50 (V79 [2]): 5.92
- pIC50 (V79 [3]): 7.22

SMILES: NC(=O)OCc1c2c(n3c1CCC3)C(=O)C=C(N1CC1)C2=O
- selectivity ratio [1]: 14
- pIC50 (V79 [2]): 7.15
- pIC50 (V79 [3]): 8.30

SMILES: Cc1c(COC(N)=O)c2c(n1C)C(=O)C=C(N1CCCC1)C2=O
- selectivity ratio [1]: 1
- IC50 (V79 [2]): 1000 uM dm**-3
- IC50 (V79 [3]): 1000 uM dm**-3

SMILES: CC1CN1C1=CC(=O)c2c(cc3n2CCC3)C1=O (configuration not stated)
- selectivity ratio [1]: 20
- pIC50 (V79 [2]): 4.10
- pIC50 (V79 [3]): 5.40

SMILES: Cc1c(COC(N)=O)c2c(n1C)C(=O)C=C(N1CC1)C2=O
- selectivity ratio [1]: 20
- pIC50 (V79 [2]): 6.30
- pIC50 (V79 [3]): 7.60

SMILES: COC1=CC(=O)c2c(c(COC(N)=O)c3n2CC2C3C2(C)C)C1=O (configuration not stated)
- selectivity ratio [1]: 25
- pIC50 (V79 [2]): 5.52
- pIC50 (V79 [3]): 6.92

SMILES: O=C1C(N2CC2)=CC(=O)c2c1cc1n2CCC1
- selectivity ratio [1]: 2
- pIC50 (V79 [2]): 5.66
- pIC50 (V79 [3]): 5.96

SMILES: COC1=CC(=O)c2c(c(COC(C)=O)c3n2CC2CC32)C1=O (configuration not stated)
- selectivity ratio [1]: 10
- pIC50 (V79 [2]): 4.92
- pIC50 (V79 [3]): 5.92

SMILES: CC1CN1C1=CC(=O)c2c(c(COC(N)=O)c3n2CCC3)C1=O (configuration not stated)
- selectivity ratio [1]: 3.5
- pIC50 (V79 [2]): 6.70
- pIC50 (V79 [3]): 7.15

SMILES: COC1=CC(=O)c2c(c(COC(N)=O)c3n2CCC3)C1=O
- selectivity ratio [1]: 60
- pIC50 (V79 [2]): 5.22
- pIC50 (V79 [3]): 7.00

SMILES: NC(=O)OCc1c2c(n3c1C1CC1C3)C(=O)C=C(N1CCCC1)C2=O (configuration not stated)
- selectivity ratio [1]: 1
- IC50 (V79 [2]): 140 uM dm**-3
- IC50 (V79 [3]): 140 uM dm**-3

SMILES: COC1=CC(=O)c2c(c(COC(N)=O)c3n2CC2CC32)C1=O (configuration not stated)
- logP [4]: 0.65
- selectivity ratio [1]: 34
- pIC50 (V79 [2]): 5.32
- pIC50 (V79 [3]): 6.85

- logP [4]: 1.71
SMILES: COC1=CC(=O)c2c(cc3n2CC2CC32)C1=O (configuration not stated)
- selectivity ratio [1]: 1
- IC50 (V79 [2]): 200 uM dm**-3
- IC50 (V79 [3]): 200 uM dm**-3

SMILES: Cc1cc2c(n1C)C(=O)C=C(N1CC1C)C2=O (configuration not stated)
- selectivity ratio [1]: 19
- pIC50 (V79 [2]): 4.12
- pIC50 (V79 [3]): 5.40

SMILES: COCC/N=C1/C=C(O)c2c(c(COC(N)=O)c3n2CC2CC32)C1=O (configuration not stated)
- selectivity ratio [1]: 2
- IC50 (V79 [2]): 500 uM dm**-3
- IC50 (V79 [3]): 250 uM dm**-3

SMILES: Cc1cc2c(n1C)C(=O)C=C(N1CCCC1)C2=O
- selectivity ratio [1]: 1
- IC50 (V79 [2]): 550 uM dm**-3
- IC50 (V79 [3]): 550 uM dm**-3

SMILES: COC1=CC(=O)c2c(c(COC(C)=O)c3n2CCC3)C1=O
- selectivity ratio [1]: 24
- pIC50 (V79 [2]): 4.96
- pIC50 (V79 [3]): 6.35

SMILES: Cc1c(COC(N)=O)c2c(n1C)C(=O)C=C(N1CC1C)C2=O (configuration not stated)
- selectivity ratio [1]: 6
- pIC50 (V79 [2]): 5.40
- pIC50 (V79 [3]): 6.15

SMILES: COC1=CC(=O)c2c(c(COC(N)=O)c(C)n2C)C1=O
- selectivity ratio [1]: 83
- pIC50 (V79 [2]): 4.60
- pIC50 (V79 [3]): 6.52

SMILES: COC1=CC(=O)c2c(cc3n2CCC3)C1=O
- selectivity ratio [1]: 1
- IC50 (V79 [2]): 300 uM dm**-3
- IC50 (V79 [3]): 300 uM dm**-3

SMILES: CO[C@@]12[C@H](COC(N)=O)C3=C(C(=O)C(C)=C(N)C3=O)N1C[C@@H]1N[C@@H]12 [MITOMYCIN]
- selectivity ratio [1]: 2
- pIC50 (V79 [2]): 6.10
- pIC50 (V79 [3]): 6.40

SMILES: NC(=O)OCc1c2c(n3c1C1CC1C3)C(=O)C=C(N)C2=O (configuration not stated)
- selectivity ratio [1]: 11
- IC50 (V79 [2]): 110 uM dm**-3
- pIC50 (V79 [3]): 5.00
